Bioassay records deposited in PubChem BioAssay by SRMLSC.
PTEN del growth: growth suppressors of cells with PTEN tumor suppressor deletion; HCT116 PTEN-null viability, CellTiter-Glo, 60 h; stronger effect = lower value; viability, % at 10 µM; actives 1.2% (n = 140,000); AID 827;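 active = viability at or below a set limit, 4 SD under the median of all tested compounds, cut at about 3.7% in these data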;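 also: PTEN knockout HCT116 line with beta catenin targeted HCT116 as companion control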
HUVEC prolif 384: human endothelial cell proliferation inhibition; HUVEC proliferation, CellTiter-Glo luminescence, 72 h; stronger effect = lower value; viability, % at 10 µM (by protocol); actives 1.1% (n = 86,000);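 active = viability at or below 30%; inactive = viability above 30%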;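 also: 100% = median luminescence of DMSO-only cell control wells on each plate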
Fibroblast inh: blocks proliferation of human lung fibroblasts | LL 47 human lung fibroblast viability, ATP luminescence; stronger effect = lower value | viability, % at 10 µM | actives 1.1% (n = 85,000) | AID 719;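 active = viability at or below 50% in the single dose screen; inactive = viability above 50%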;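 also: compound exposure lasted 72 h before the ATP readout; 100% = median luminescence of untreated cell-only wells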
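Signal: luminescent ATP detection, CellTiter-Glo; assay system: LL 47 human lung fibroblasts; input: 1,150 cells/well; incubation: overnight cell rest, 72 h compound treatment at 37 °C; measure: % viability versus median cells-only luminescence; medium: IMEM growth medium with 15% fetal bovine serum; dosing: compound addition at 0.1% DMSO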
H69AR growth 86K: blocks growth of human H69AR lung tumor cells | AID 598 | actives 6% (n = 85,000) | viability, % at 10 µM | H69AR lung tumor viability, ATP luminescence, 72 h; stronger effect = lower value;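 active = viability at or below 40%; inactive = viability above 40%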;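 also: multidrug resistant small cell line overexpressing MRP-1 efflux transporter; 100% = mean luminescence of untreated control wells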
HCT116 bCat-KO: beta-catenin-lacking colon tumor cell growth suppression | actives 1.5% (n = 140,000) | HCT116 beta-catenin knockout viability, CellTiter-Glo, 60 h; stronger effect = lower value | AID 818 | viability, % at 10 µM;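 active = viability at or under a set limit, the compound median less 4 SD, cut at about 6% in these data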;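 also: 0% = Hyamine 1622 control at 20 µM and 100% = untreated cell control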
* = called active by the depositor. Only a selection was taken, and hits are over-represented in it overall.

For CC(C)CC1=NN(C(=O)c2ccncc2)C(O)(C(F)(F)F)C1 (configuration not stated) the results were PTEN del growth 103.0 and HCT116 bCat-KO 107.7.
For C=CCn1c(SCC(=O)c2[nH]c(C)c(C(=O)OCC)c2C)nc2scc(-c3ccc(OC)c(OC)c3)c2c1=O the results were PTEN del growth 0.8* and HCT116 bCat-KO 1.0*.
Screening COc1ccc(C2=Nn3c(nnc3-c3ccc(OC)cc3)SC2)cc1 returned PTEN del growth 13.9, HUVEC prolif 384 47.2, Fibroblast inh 41.8*, H69AR growth 86K 21.7* and HCT116 bCat-KO 15.8.
Cn1c(SCC(=O)N2CCCCCC2)nc2c([nH]c3ccccc32)c1=O was read as PTEN del growth 92.4, HUVEC prolif 384 80.7, Fibroblast inh 67.4, H69AR growth 86K 37.6* and HCT116 bCat-KO 85.0.
`CC(=O)N(C(C)=O)c1c(C#N)c(C)n(-c2ccccc2)c1C(=O)c1ccccc1` gave PTEN del growth 105.1, HUVEC prolif 384 95.8, Fibroblast inh 93.2, H69AR growth 86K 54.8 and HCT116 bCat-KO 105.6.
Screening O=C(COc1cccnc1[N+](=O)[O-])Nc1cccc(S(=O)(=O)N2CCCCC2)c1 returned PTEN del growth 87.1 and HCT116 bCat-KO 83.0.
CCN(CC)CCCN1CC(O)=C(c2nc3ccccc3s2)C1=N was read as PTEN del growth 97.2, HUVEC prolif 384 79.3, Fibroblast inh 89.0, H69AR growth 86K 87.3 and HCT116 bCat-KO 95.1.
Screening CCCc1sc(N/N=C/c2ccccn2)nc1-c1ccc(F)cc1 returned PTEN del growth 3.1*, HUVEC prolif 384 14.7*, Fibroblast inh 19.3*, H69AR growth 86K 13.1* and HCT116 bCat-KO 3.2*.
For CCOc1ccc(CCNC(=O)COC(=O)/C=C/c2ccc(OCC#N)c(OC)c2)cc1OCC the results were PTEN del growth 105.1 and HCT116 bCat-KO 102.4.
`CC(C)(C)C(=O)/C(C#N)=c1\s/c(=C\c2ccncc2)c(=O)n1CCCN1CCOCC1` gave HUVEC prolif 384 1.8* and H69AR growth 86K 74.3.
Cc1nc2ccccc2n1/N=C/c1ccc([N+](=O)[O-])s1 was read as PTEN del growth 1.7* and HCT116 bCat-KO 1.5*.
COc1ccc(C(=O)O/N=C(\N)Cc2ccc(Cl)cc2)cc1OC was read as PTEN del growth 2.4* and HCT116 bCat-KO 0.9*.
CN(C)C(=O)C(CCN1CCC(O)(c2ccc(Cl)cc2)CC1)(c1ccccc1)c1ccccc1 was read as PTEN del growth 14.5 and HCT116 bCat-KO 15.8.
[O-][n+]1onc2c3cc(-c4ccccc4)nnc3ccc21 was read as PTEN del growth 11.5, HUVEC prolif 384 90.9, Fibroblast inh 85.7, H69AR growth 86K 17.1* and HCT116 bCat-KO 13.2.
Screening Cc1ccc2[nH]c3c(N4CCc5ccccc5C4)ncnc3c2c1 returned PTEN del growth 10.6, HUVEC prolif 384 52.2, Fibroblast inh 73.9, H69AR growth 86K 61.1 and HCT116 bCat-KO 7.3.
Screening O=C(Nc1nc2ccc(SC(F)F)cc2s1)c1ccc(NS(=O)(=O)c2ccc(F)c(F)c2)cc1 returned PTEN del growth 58.4 and HCT116 bCat-KO 71.6.
For CC1=NCCN1S(=O)(=O)c1cc(Cl)ccc1Cl the results were PTEN del growth 99.4, HUVEC prolif 384 104.7, Fibroblast inh 90.4, H69AR growth 86K 87.3 and HCT116 bCat-KO 102.0.
For COc1cccc(-c2nn(C)c3sc(C(=O)NCc4ccco4)cc23)c1 the results were PTEN del growth 63.9, HUVEC prolif 384 62.7, Fibroblast inh 96.3, H69AR growth 86K 59.4 and HCT116 bCat-KO 81.1.
Screening CCOC(=O)N1CCC(N2CCN(S(=O)(=O)c3ccc(C)cc3)CC2)CC1 returned PTEN del growth 100.5, HUVEC prolif 384 91.6, Fibroblast inh 94.4, H69AR growth 86K 29.2* and HCT116 bCat-KO 90.6.
Screening COc1ccc(C(=O)NC(=O)Nc2cc(C)ccn2)cc1 returned PTEN del growth 56.8, HUVEC prolif 384 65.2, Fibroblast inh 85.6, H69AR growth 86K 39.8* and HCT116 bCat-KO 49.1.
CC(C)c1ccc(S(=O)(=O)/N=C2/C=C(Sc3ncn[nH]3)C(=O)c3ccccc32)cc1 was read as PTEN del growth 11.1 and HCT116 bCat-KO 2.1*.
For Cc1ccc2nc(/C(C#N)=C\c3cc(C)n(-c4cccc([N+](=O)[O-])c4)c3C)[nH]c2c1 the results were PTEN del growth 50.6, HUVEC prolif 384 74.6, Fibroblast inh 92.5, H69AR growth 86K 58.5 and HCT116 bCat-KO 42.0.
`Cc1cc(C)n(-c2nc(NC(C)C)nc(NC(C)C)n2)n1` gave PTEN del growth 56.6 and HCT116 bCat-KO 41.9.
For COc1ccccc1N1CCN(CC(=O)NCC2CCCO2)CC1 (configuration not stated) the results were PTEN del growth 92.9, HUVEC prolif 384 97.1, Fibroblast inh 94.8, H69AR growth 86K 96.6 and HCT116 bCat-KO 98.8.
`CCOc1ccc(NC(=O)c2cc3n(n2)C(C(F)(F)F)CC(c2ccco2)N3)cc1` (configuration not stated) gave PTEN del growth 93.3, HUVEC prolif 384 96.7, Fibroblast inh 37.5*, H69AR growth 86K 63.1 and HCT116 bCat-KO 72.2.
For COc1ccccc1NS(=O)(=O)c1cccc(C(=O)N/N=C2\CC(=O)CC(C)(C)C2)c1 the results were PTEN del growth 83.7 and HCT116 bCat-KO 98.3.
Cc1noc(C)c1CSc1nc2ccccc2c(=O)n1-c1ccc(Cl)cc1 was read as PTEN del growth 23.5, HUVEC prolif 384 57.8, Fibroblast inh 80.0, H69AR growth 86K 14.5* and HCT116 bCat-KO 26.2.
Cc1ccccc1N1CCN(c2ccc(NC(=O)C3CCCCC3C(=O)O)cc2)CC1 (configuration not stated) was read as PTEN del growth 78.2 and HCT116 bCat-KO 82.4.
O=C(/C=C/c1cccnc1)c1ccc(NC(=O)c2cccc(Br)c2)cc1 was read as PTEN del growth 3.6* and HCT116 bCat-KO 5.7*.
`CCc1ccc(NC(=O)C(CC)Sc2nc3cc4c(cc3c(=O)n2Cc2ccco2)OCO4)cc1` (configuration not stated) gave PTEN del growth 15.3, HUVEC prolif 384 35.4, Fibroblast inh 28.2*, H69AR growth 86K 9.8* and HCT116 bCat-KO 1.8*.
`Oc1ccc2n[nH]nc2c1` gave PTEN del growth 105.8 and HCT116 bCat-KO 94.4.
C=CCn1c(C)cc(C(=O)CSc2n[nH]c(N)n2)c1C was read as PTEN del growth 99.1, HUVEC prolif 384 91.8, Fibroblast inh 98.6, H69AR growth 86K 90.8 and HCT116 bCat-KO 93.6.
Screening CCOC(=O)c1cc(C(=O)OCC)c2cccc(C)n2c1=O returned PTEN del growth 101.2 and HCT116 bCat-KO 99.2.
`COC(=O)C(C)(C)ONC(=O)Nc1ccccc1` gave PTEN del growth 90.7 and HCT116 bCat-KO 98.4.
COc1ccc(S(=O)(=O)NCc2ccc(C(=O)N3CCc4ccccc4C3)cc2)cc1 was read as PTEN del growth 82.6 and HCT116 bCat-KO 86.2.
`Cc1ccc(N=c2oc3cc(O)ccc3cc2C(N)=O)cc1` gave PTEN del growth 79.4, HUVEC prolif 384 47.4, Fibroblast inh 82.2, H69AR growth 86K 39.4* and HCT116 bCat-KO 73.4.
Screening Clc1ccc(-c2csc3ncnc(NCCN4CCOCC4)c23)cc1 returned PTEN del growth 62.1, HUVEC prolif 384 88.4, Fibroblast inh 89.1, H69AR growth 86K 56.3 and HCT116 bCat-KO 49.9.
